Here are results for 20 compounds from ChEMBL document CHEMBL3875149, “New piperidine-hydrazone derivatives: Synthesis, biological evaluations and molecular docking studies as AChE and BChE inhibitors” (Eur J Med Chem, 2016).

Data set [1] is described as follows: Antioxidant activity assessed as DPPH free radical scavenging activity after 2 hrs by spectrophotometric analysis. It is filed as functional. The essentials:
(§1)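 Spectrophotometric radical-scavenging or β-carotene bleaching test, with DMSO as negative control and BHT and α-tocopherol as positive controls. The value is reported as IC50 in µM.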

A short description of data set [2]: Antioxidant activity assessed as inhibition of beta carotene/ linoleic acid peroxidation after 120 mins by spectrophotometric analysis. Type of data set: functional. The essentials:
as §1

A short description of data set [3]: Antioxidant activity assessed as cupric reducing capacity after 1 hr by spectrophotometric analysis. It is filed as functional.
Data set [4] is described as follows: Antioxidant activity assessed as ABTS radical scavenging activity by spectrophotometric analysis. It is filed as functional. The method in brief:
as §1

Data set [5] is described as follows: Cytotoxicity against human A549 cells assessed as decrease in cell viability after 24 hrs by MTT assay. Type of data set: functional, cell-based. Particulars: A549, 24 h. The essentials:
(§2)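 A549 cells were kept in RPMI and BJ fibroblasts in EMEM, each with 10% FBS and 1% penicillin/streptomycin at 37℃ and 5% CO2. MTT was added at 0.5 mg/mL final for 3 h, formazan was dissolved in DMSO and read at 540 nm. Survival is expressed as % of the 0.1% DMSO control, and IC50 was derived from it.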
On the technique in general: Formazan colour is commonly taken as a measure of viable cells.

Another data set addresses Acetylcholinesterase (Electrophorus electricus, UniProt O42275). Briefly: Inhibition of electric eel acetylcholinesterase using acetylthiocholine iodide as substrate by Ellman's method.
In another data set the target is Cholinesterase (Equus caballus, UniProt P81908). Briefly: Inhibition of horse serum butyrylcholinesterase by Ellman's method. The method in brief: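 Spectrophotometric Ellman assay using horse serum BChE, run alongside a parallel electric eel AChE assay. Inhibition reported as IC50 in µM.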
Chain of Cholinesterase (P81908 whole entry): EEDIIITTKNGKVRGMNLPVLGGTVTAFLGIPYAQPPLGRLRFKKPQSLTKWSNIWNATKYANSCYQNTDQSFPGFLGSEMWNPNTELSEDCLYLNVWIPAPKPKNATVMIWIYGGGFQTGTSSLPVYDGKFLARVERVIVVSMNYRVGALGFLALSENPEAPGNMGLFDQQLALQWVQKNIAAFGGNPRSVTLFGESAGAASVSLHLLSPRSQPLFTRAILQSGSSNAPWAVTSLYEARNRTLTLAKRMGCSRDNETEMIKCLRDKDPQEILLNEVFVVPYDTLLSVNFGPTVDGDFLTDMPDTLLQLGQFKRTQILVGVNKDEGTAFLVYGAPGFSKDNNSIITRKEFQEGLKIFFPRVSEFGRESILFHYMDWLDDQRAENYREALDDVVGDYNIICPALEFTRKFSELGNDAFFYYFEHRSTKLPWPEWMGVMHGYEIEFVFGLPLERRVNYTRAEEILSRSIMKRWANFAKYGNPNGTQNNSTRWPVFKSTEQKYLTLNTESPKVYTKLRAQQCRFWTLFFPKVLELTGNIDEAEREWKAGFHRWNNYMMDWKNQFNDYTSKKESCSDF
A short description of data set [6]: Cytotoxicity against human BJ cells assessed as decrease in cell viability after 24 hrs by MTT assay. It is filed as toxicity, cell-based. The essentials:
as §2

Usually IC50 stands for the midpoint of a concentration-inhibition curve.

SMILES strings stand for the structures.

Chain of Acetylcholinesterase (O42275 whole entry): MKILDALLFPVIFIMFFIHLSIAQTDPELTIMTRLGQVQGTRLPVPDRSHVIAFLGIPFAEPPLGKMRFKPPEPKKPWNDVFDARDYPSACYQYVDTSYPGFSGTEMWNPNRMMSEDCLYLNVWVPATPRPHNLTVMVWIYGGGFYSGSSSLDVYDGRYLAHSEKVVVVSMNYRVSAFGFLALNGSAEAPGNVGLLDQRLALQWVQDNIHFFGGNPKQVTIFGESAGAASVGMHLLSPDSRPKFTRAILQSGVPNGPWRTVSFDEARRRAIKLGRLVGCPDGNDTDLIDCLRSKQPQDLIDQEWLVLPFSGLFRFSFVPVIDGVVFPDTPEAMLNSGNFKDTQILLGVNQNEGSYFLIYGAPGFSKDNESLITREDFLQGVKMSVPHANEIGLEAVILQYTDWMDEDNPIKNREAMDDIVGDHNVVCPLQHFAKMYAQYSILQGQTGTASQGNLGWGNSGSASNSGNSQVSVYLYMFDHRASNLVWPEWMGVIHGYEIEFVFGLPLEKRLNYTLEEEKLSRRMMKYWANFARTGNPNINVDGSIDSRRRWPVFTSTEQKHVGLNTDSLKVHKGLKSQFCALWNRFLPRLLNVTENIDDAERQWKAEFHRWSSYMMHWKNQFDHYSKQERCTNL

As to `Cc1c(C)c2c(c(C)c1O)CC[C@@](C)(CCC[C@H](C)CCC[C@H](C)CCCC(C)C)O2` [ALPHA-TOCOPHEROL], the values for the IC50 in data set [1], in data set [2] and in data set [4] were 12.3 µM, 4.5 µM and 4.87 µM, respectively. For the same compound, the A0.5 in data set [3] was found to be 40.5 µM.
For `CCOC(=O)N1CCC(=NNC(=O)c2ccc(OC)cc2)CC1`, the IC50 was over 400 µM in data set [5]; 101 µM on Acetylcholinesterase; 85.4 µM in data set [1]; 38.3 µM in data set [4]; 82.2 µM against Cholinesterase. Further, the A0.5 in data set [3] worked out at 36.9 µM.
As to `Cc1cc(C(C)(C)C)c(O)c(C(C)(C)C)c1` [BUTYLATED HYDROXYTOLUENE], the IC50 in data set [1] worked out at 55 µM; in data set [2], 2.34 µM; in data set [4] it was 2.91 µM. Besides, the A0.5 in data set [3] worked out at 3.8 µM.
As for `CCOC(=O)N1CCC(=NNC(=O)c2ccc(C(F)(F)F)cc2F)CC1`, the IC50 is over 400 µM in data set [5]; 123 µM against Acetylcholinesterase; 86 µM in data set [1]; 77.4 µM in data set [2]; 59.5 µM in data set [4]; 95.1 µM against Cholinesterase. Further, the A0.5 in data set [3] came out at 27.3 µM. Besides, in data set [6], the IC50 at 24 h was over 400 µM.
As to `O=C(NN=C1CC(c2ccccc2)NC(c2ccccc2)C1)c1ccc(F)cc1` (configuration not stated), the IC50 was over 400 µM in data set [5]; 91.1 µM at Acetylcholinesterase; 66 µM in data set [1]; 56.6 µM in data set [2]; 83.7 µM in data set [4]; 72.8 µM against Cholinesterase. For the same compound, the A0.5 in data set [3] was 59.6 µM. The IC50 at 24 h in data set [6] is over 400 µM.
`CCOC(=O)N1CCC(=NNC(=O)c2ccc(F)cc2)CC1`: the IC50 in data set [5] is over 400 µM; against Acetylcholinesterase, 128 µM; in data set [1] it was 74.8 µM; in data set [2], 65.5 µM; in data set [4] it was 39.2 µM; against Cholinesterase, 113 µM. Also, in data set [3], the A0.5 was determined as 4.16 µM. Further, in data set [6], the 50% inhibitory concentration (IC50) at 24 h is over 400 µM.
On to `O=C(NN=C1CC(c2ccccc2)NC(c2ccccc2)C1)c1ccc(C(F)(F)F)cc1F` (configuration not stated), for which the IC50 is over 400 µM in data set [5]; 90.1 µM against Acetylcholinesterase; 70.2 µM in data set [1]; 41.1 µM in data set [2]; 63.5 µM in data set [4]; 117 µM on Cholinesterase. Also, the A0.5 in data set [3] turned out to be 85.2 µM. Moreover, the IC50 at 24 h in data set [6] is over 400 µM.
Regarding `CCOC(=O)N1CCC(=NNC(=O)c2ccc(F)cc2C(F)(F)F)CC1`, the concentration for half-maximal inhibition (IC50) was over 400 µM in data set [5]; 124 µM against Acetylcholinesterase; 86.8 µM in data set [1]; 68.2 µM in data set [2]; 41.9 µM in data set [4]; 99.6 µM against Cholinesterase. The A0.5 in data set [3] worked out at 25.6 µM. The IC50 at 24 h in data set [6] was over 400 µM.
For `O=C(NN=C1CC(c2ccccc2)NC(c2ccccc2)C1)c1ccc(Cl)cc1` (configuration not stated), the IC50 is over 400 µM in data set [5]; 41.2 µM against Acetylcholinesterase; 96.7 µM in data set [1]; 43.6 µM in data set [2]; 67.9 µM in data set [4]; 35.3 µM on Cholinesterase. Moreover, the A0.5 in data set [3] is 49.8 µM. In addition, in data set [6], the IC50 at 24 h is over 400 µM.
Consider `O=C(NN=C1CC(c2ccccc2)NC(c2ccccc2)C1)c1ccc(F)cc1C(F)(F)F` (configuration not stated), for which the IC50 in data set [5] was over 400 µM; against Acetylcholinesterase, 49.5 µM; in data set [1], 88.3 µM; in data set [2], 115 µM; in data set [4], 88.5 µM; on Cholinesterase, 52.4 µM. For the same compound, the A0.5 in data set [3] is 88.2 µM. The IC50 at 24 h in data set [6] is over 400 µM.
Turning to `O=C(NN=C1CC(c2ccccc2)NC(c2ccccc2)C1)c1ccccc1` (configuration not stated), the IC50 in data set [5] is over 400 µM; against Acetylcholinesterase it was 99.7 µM; in data set [1] it was 42 µM; in data set [2], 41.9 µM; in data set [4] it was 238 µM; on Cholinesterase it was 66 µM. Besides, the A0.5 in data set [3] stood at 45.4 µM. Moreover, the IC50 at 24 h in data set [6] was over 400 µM.
Take `O=[N+]([O-])c1ccc(NN=C2CC(c3ccccc3)NC(c3ccccc3)C2)c([N+](=O)[O-])c1` (configuration not stated): the IC50 in data set [5] was over 400 µM; in data set [1], 20 µM; in data set [2], 28.2 µM; in data set [4], 19.2 µM. In addition, in data set [3], the A0.5 is 29.2 µM. The IC50 at 24 h in data set [6] was over 400 µM.
`Cc1ccc(C(=O)NN=C2CC(c3ccccc3)NC(c3ccccc3)C2)cc1` (configuration not stated): the IC50 in data set [5] is over 400 µM; against Acetylcholinesterase, 74.9 µM; in data set [1], 53.3 µM; in data set [2], 69 µM; in data set [4] it was 64.1 µM; against Cholinesterase, 50.1 µM. Besides, in data set [3], the A0.5 turned out to be 50.6 µM. Further, the IC50 at 24 h in data set [6] is over 400 µM.
In the case of `CCOC(=O)N1CCC(=NNC(=O)c2ccc([N+](=O)[O-])cc2)CC1`, the IC50 in data set [5] was over 400 µM; against Acetylcholinesterase it was 125 µM; in data set [1], 51.7 µM; in data set [2], 40.2 µM; in data set [4], 10.9 µM; on Cholinesterase, 156 µM. In addition, in data set [3], the A0.5 amounted to 13.3 µM. Moreover, the IC50 at 24 h in data set [6] was over 400 µM.
Turning to `O=C(NN=C1CC(c2ccccc2)NC(c2ccccc2)C1)c1ccc([N+](=O)[O-])cc1` (configuration not stated), the IC50 is over 400 µM in data set [5]; 63.9 µM against Acetylcholinesterase; 88.1 µM in data set [1]; 45.2 µM in data set [2]; 170 µM in data set [4]; 86.8 µM against Cholinesterase. Further, in data set [3], the A0.5 worked out at 17.8 µM. Also, the IC50 at 24 h in data set [6] is over 400 µM.
On to `CCOC(=O)N1CCC(=NNC(=O)c2ccc(C(F)(F)F)cc2)CC1`, for which the IC50 amounted to 136 µM against Acetylcholinesterase; 33.8 µM in data set [1]; 49.3 µM in data set [2]; 23.5 µM in data set [4]; 91.6 µM on Cholinesterase. Moreover, the A0.5 in data set [3] amounted to 51.4 µM. The IC50 at 24 h in data set [6] is over 400 µM.
On to `CCOC(=O)N1CCC(=NNC(=O)c2ccc(Cl)cc2)CC1`, for which the IC50 in data set [5] is over 400 µM; at Acetylcholinesterase, 81.8 µM; in data set [1], 59 µM; in data set [2], 72.3 µM; in data set [4], 63.9 µM; against Cholinesterase, 69.5 µM. Besides, the A0.5 in data set [3] turned out to be 23.5 µM. In addition, the IC50 at 24 h in data set [6] was over 400 µM.
With `COc1ccc(C(=O)NN=C2CC(c3ccccc3)NC(c3ccccc3)C2)cc1` (configuration not stated), the IC50 in data set [5] was over 400 µM; at Acetylcholinesterase, 92.2 µM; in data set [1], 75.8 µM; in data set [2], 34.5 µM; in data set [4], 27.9 µM; at Cholinesterase, 110 µM. Further, the A0.5 in data set [3] amounted to 77.7 µM. Also, the IC50 at 24 h in data set [6] was over 400 µM.
`CCOC(=O)N1CCC(=NNC(=O)c2ccc(C)cc2)CC1`: the IC50 in data set [5] is over 400 µM; at Acetylcholinesterase, 94.8 µM; in data set [1], 75.5 µM; in data set [2], 52.5 µM; in data set [4] it was 28.1 µM; at Cholinesterase, 76.9 µM. The A0.5 in data set [3] stood at 11.1 µM. Also, the IC50 at 24 h in data set [6] is over 400 µM.
Turning to `O=C(NN=C1CC(c2ccccc2)NC(c2ccccc2)C1)c1ccc(C(F)(F)F)cc1` (configuration not stated), the IC50 in data set [5] is over 400 µM; against Acetylcholinesterase it was 84.4 µM; in data set [1], 65 µM; in data set [2], 55.3 µM; in data set [4], 153 µM; against Cholinesterase, 99.1 µM. In data set [3], the A0.5 amounted to 92.1 µM. In addition, the IC50 at 24 h in data set [6] is over 400 µM.
